Test results taken from PubChem BioAssay.
Active and inactive are the calls of the source.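 Rule for the calls, unless noted: active = fluorescence slope higher than the sample average by over 3 SD (cut at about -0.22 in these data, passing the limit was not always enough); inactive = the rest.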

Assays:
[1] = inhibitors of TNFa-induced NFkB p65 translocation, primary screen, imaging, HUVEC, MLSMR starter and 10KST1 sets (AID 438;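 active = inhibition above 20% together with a positive visual image hit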;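 note: compound added about 3h40 before a 20 min TNFalpha stimulation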;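 for inhibition: signal is the nuclear over cytoplasmic p65 intensity ratio per well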); settings: HUVEC TNFa-induced p65 nuclear translocation; cell count: measured here: nuclei count (cytotoxicity indicator), at 2.08 µM; inhibition: at 2 µM, stronger effect = higher value, 0% TNFa-plus-vehicle, 100% no-TNFa wells
[2] = endothelial E-selectin expression blockers – imaging, HUVEC, immunofluorescence, MLSMR starter and 10KST1 sets, primary screen (AID 487;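 active = visually confirmed hit in the image check and inhibition above 20%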;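 for inhibition: signal is fraction of cell area covered by stained E-selectin grains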;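 for nuclei count: 100% = median nuclei count of all wells on the same plate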); settings: HUVEC TNFalpha-induced E-selectin immunofluorescence imaging, at 2 µM; inhibition: stronger effect = higher value; nuclei count: measured here: cell number, toxicity
[3] = Primary imaging screen for DUSP6 inhibitors that restore phospho-Erk in transfected HeLa cells, chemical complementation (AID 609;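 active = compounds giving at least 50% inhibition in the cell-based MKP-3 phosphatase rescue imaging test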;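 for inhibition: phospho-Erk level distribution per well compared with pooled transfected vehicle control wells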); settings: HeLa MKP-3 transfected, phospho-Erk imaging KS statistic, at 10 µM, cells stimulated with TPA for 15 min
[4] = target: Dual specificity protein phosphatase 6 (Homo sapiens) (UniProt Q16828); assay: as above; settings: HeLa MKP-3 transfected, phospho-Erk imaging KS statistic; at 10 µM; stronger effect = higher value; cells stimulated with TPA for 15 min
Sequence of Dual specificity protein phosphatase 6 (Homo sapiens) (Q16828 whole entry, looked up): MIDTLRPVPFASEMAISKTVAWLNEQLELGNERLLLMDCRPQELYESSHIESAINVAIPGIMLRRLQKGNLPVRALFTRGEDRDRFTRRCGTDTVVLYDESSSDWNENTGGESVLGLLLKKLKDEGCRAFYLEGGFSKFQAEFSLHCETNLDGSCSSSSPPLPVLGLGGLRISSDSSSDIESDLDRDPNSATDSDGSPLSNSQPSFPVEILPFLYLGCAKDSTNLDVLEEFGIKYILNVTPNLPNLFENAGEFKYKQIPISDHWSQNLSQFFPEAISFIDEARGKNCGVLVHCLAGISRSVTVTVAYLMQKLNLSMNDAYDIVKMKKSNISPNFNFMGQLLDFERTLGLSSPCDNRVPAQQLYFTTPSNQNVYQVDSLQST

[5] = target: Voltage-gated potassium channel subunit beta-2 (Rattus norvegicus) (UniProt P62483); assay: inhibitors of rat Kvbeta2 reductase activity – biochemical, NADPH fluorescence, primary screen (AID 622); settings: recombinant KvBeta, 4-cyanobenzaldehyde reduction, at 10 µM, stronger effect = higher value;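 note: slope of raw intensity against log time taken from 70 to 1610 s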
Sequence of Voltage-gated potassium channel subunit beta-2 (Rattus norvegicus) (P62483 whole entry, looked up): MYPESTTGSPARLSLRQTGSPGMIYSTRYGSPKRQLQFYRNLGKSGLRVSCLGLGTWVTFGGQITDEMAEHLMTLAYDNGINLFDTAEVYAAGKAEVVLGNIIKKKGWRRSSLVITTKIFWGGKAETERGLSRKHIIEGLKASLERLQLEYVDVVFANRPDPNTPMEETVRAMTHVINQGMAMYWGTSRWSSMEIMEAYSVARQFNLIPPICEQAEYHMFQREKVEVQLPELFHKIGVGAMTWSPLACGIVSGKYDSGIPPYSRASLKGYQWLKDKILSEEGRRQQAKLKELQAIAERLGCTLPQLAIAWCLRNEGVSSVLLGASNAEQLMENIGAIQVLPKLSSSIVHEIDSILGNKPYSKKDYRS

[6] = target: Voltage-gated potassium channel subunit beta-2 (Rattus norvegicus) (UniProt P62483); assay: enhancers of rat Kvbeta2 NADPH turnover – biochemical, NADPH fluorescence, primary screen (AID 623;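 active = NADPH fluorescence slope more negative than the mean of all samples by about 3 SD, 99.7% confidence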;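 note: fluorescence intensity change per second fitted from 20 to 320 s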); settings: Recombinant KvBeta, NADPH fluorescence decrease slope, 10 min; at 10 µM; stronger effect = lower value
[7] = target: Alpha-2C adrenergic receptor (Homo sapiens) (UniProt P18825); assay: compounds altering alpha2C-coupled GIRK flux – cell-based, HEK293 alpha2C/GIRK1/2, thallium flux, primary screen (AID 624;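 active = fluorescence slope after compound addition differing from the mean of all screened samples at 99.7% confidence, in either direction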;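 note: slope of fluorescence ratio to pre-addition baseline per second over 15 to 24 s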); settings: thallium flux BTC fluorescence, at 10 µM, actives lie on both sides
Sequence of Alpha-2C adrenergic receptor (Homo sapiens) (P18825 whole entry, looked up): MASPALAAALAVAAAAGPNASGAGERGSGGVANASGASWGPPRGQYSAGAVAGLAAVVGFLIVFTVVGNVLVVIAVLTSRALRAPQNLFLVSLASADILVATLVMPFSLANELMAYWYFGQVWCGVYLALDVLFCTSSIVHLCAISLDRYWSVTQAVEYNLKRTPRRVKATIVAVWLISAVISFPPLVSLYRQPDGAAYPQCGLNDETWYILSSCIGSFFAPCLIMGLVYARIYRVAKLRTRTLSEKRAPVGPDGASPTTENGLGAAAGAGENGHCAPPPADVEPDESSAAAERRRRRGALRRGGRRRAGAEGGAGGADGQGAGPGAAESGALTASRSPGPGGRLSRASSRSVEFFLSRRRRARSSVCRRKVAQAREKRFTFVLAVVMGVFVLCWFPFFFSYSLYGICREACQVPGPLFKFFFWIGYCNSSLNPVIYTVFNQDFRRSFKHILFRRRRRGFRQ

[8] = inhibitors of larval lipid processing in zebrafish, primary screen, whole organism, PED6 fluorescence, gall bladder and intestine (AID 686;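 active = a full or partial loss of lipid-probe fluorescence in the fish gall bladder, intestine or both, judged by eye; inactive = no fluorescence loss, or compound toxic to the fish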;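 note: larvae 5 to 7 days old with five fish per well; signal comes from phospholipase A2 cleavage of quenched PED6 carried via bile; overnight exposure to compound and PED6 before scoring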); settings: Zebrafish larvae PED6 lipid processing, fluorescence scoring; screened at 20 µM (by protocol)
Procedure, shortened: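 Also added: quenched phospholipase substrate PED6, 100 nM final, ingested by larvae; System: zebrafish larvae, 5-7 d; Quantity: 5 larvae per well; Compound: 20 µM single dose; Schedule: overnight compound and PED6 incubation; Read-out: visual per-well fluorescence inhibition score; Measured by: By-eye fluorescence microscopy; Medium: E3.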

[9] = loss of swimming-algae plug formation – whole organism, Chlamydomonas reinhardtii, WT vs cilia-less mutant, absorbance, 96-well, primary screen (AID 463189;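 active = inhibition at or above 50% relative to wild type and mutant plate controls; inactive = inhibition below 50%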;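 note: 0% = wild type cc124 cells in DMSO and 100% = ciliumless bld1 mutant cells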); settings: Chlamydomonas reinhardtii gravitaxis, OD600 absorbance, 2 days; at 10 µM; stronger effect = higher value
[10] = measured here: cell density z-score
[11] = measured here: nuclear c-Myc green intensity z-score
[12] = measured here: nuclear pErk red intensity z-score, stronger effect = higher value

SMILES	cell count [1]	inhibition [1]	inhibition [2]	nuclei count [2] [%]	z-score [3, 10]	z-score [3, 11]	z-score [3, 12]	inhibition [4]	fluorescence slope [5]	NADPH fluorescence slope [6]	slope [7]	outcome [8]	inhibition [9]
CCOC(=O)c1c(SC)nc(SC)c2c1CCC2	648	-8.1% (inactive)	-63.6% (inactive)	182	0.267	0.0457	1.4	-5.62% (inactive)	-0.394 (inactive)	-4.6e-05 (inactive)	0.00956 (inactive)	inactive	-10% (inactive)
CSC1=Nc2sc3c(c2C2=NCCN12)CC(C)(C)OC3	540	-10.5% (inactive)	-3.3% (inactive)	176	-0.539	0.758	-0.378	3.66% (inactive)	-0.508 (inactive)	-4.5e-05 (inactive)	0.00474 (inactive)	inactive	64.3% (active)
CN(C)CCCN1C(=O)C(O)=C(C(=O)c2cc3ccccc3o2)C1c1ccccc1 (configuration not stated)	454	2.5% (inactive)	-61.8% (inactive)	132	-0.256	0.437	-0.536	6.04% (inactive)	-0.418 (inactive)	-5.3e-05 (inactive)	0.00564 (inactive)	inactive	-3.04% (inactive)
COc1ccc(CCNC2CC(C)N(C)CC2C)cc1OC (configuration not stated)	549	-11.3% (inactive)	-75.9% (inactive)	170	0.099	-0.11	2.07	-0.608% (inactive)	-0.515 (inactive)	-3e-05 (inactive)	0.00466 (inactive)	inactive	12.3% (inactive)
Cc1ccc(SCc2nnc(N)s2)cc1	580	-16.4% (inactive)	29.9% (inactive)	161	-0.876	-0.003	0.564	-15% (inactive)	-0.396 (inactive)	-5.4e-05 (inactive)	0.00821 (inactive)	inactive	7.17% (inactive)
CCN(CC)CCCn1c(C)cc2c(c1=O)C(c1ccccc1)C(C#N)=C(N)O2 (configuration not stated)	417	11.8% (inactive)	-54.2% (inactive)	140	-0.637	0.212	1.28	0.671% (inactive)	-0.395 (inactive)	-3.1e-05 (inactive)	0.0067 (inactive)	inactive	-1.93% (inactive)
CCCCCCSC1=C(C#N)C(c2ccccc2)CC(=O)N1 (configuration not stated)	469	0.6% (inactive)	-6.9% (inactive)	74.3	0.751	0.0915	-1.53	18.9% (inactive)	-0.513 (inactive)	-6.1e-05 (inactive)	0.00499 (inactive)	inactive	24.3% (inactive)
Cn1c(=O)n(CCc2ccccc2)c(=O)c2c1ncn2Cc1ccccc1	505	-1.6% (inactive)	42.5% (inactive)	115	-0.468	1.76	-0.503	-6.48% (inactive)	-0.508 (inactive)	-0.000139 (inactive)	0.00833 (inactive)	inactive	-10.3% (inactive)
CCOC(=O)c1c(CN2CCN(C)CC2)n(C)c2cc(Br)c(OC)cc12	320	-0.7% (inactive)	-50.3% (inactive)	138	-0.018	0.891	1.91	-12.3% (inactive)	-0.462 (inactive)	-0.000148 (inactive)	0.00634 (inactive)	inactive	53.1% (active)
CCOC(=O)C1=C(CSc2nc(-c3ccncc3)ccc2C#N)OC(N)=C(C#N)C1c1cccnc1 (configuration not stated)	701	-10.4% (inactive)	45.7% (inactive)	173	-0.622	0.296	2	-8.95% (inactive)	-0.283 (inactive)	-5.8e-05 (inactive)	0.00429 (inactive)	inactive	-5.64% (inactive)
Cn1c2ccccc2c2nn(-c3ccccc3)c(=O)cc21	304	-5% (inactive)	-28.5% (inactive)	94.5	-1.04	0.853	-0.375	-8.59% (inactive)	-0.441 (inactive)	-0.000115 (inactive)	0.00467 (inactive)	inactive	-13.4% (inactive)
CCOc1ccc(CC2CC(=O)NC2=O)cc1 (configuration not stated)	622	2.8% (inactive)	-113% (inactive)	185	-0.992	-0.148	1.17	-0.159% (inactive)	-0.484 (inactive)	-9.9e-05 (inactive)	0.00492 (inactive)	inactive	9.39% (inactive)
COc1cc(/C=N/O)ccc1OCc1ccc(C(=O)O)cc1	587	-21.9% (inactive)	-51.1% (inactive)	154	-1.09	0.882	0.52	-0.608% (inactive)	-0.357 (inactive)	-5.9e-05 (inactive)	0.00492 (inactive)	inactive	-7.38% (inactive)
COc1ccc(C(CC(=O)N2CCOCC2)C(C)C)cc1 (configuration not stated)	486	10.6% (inactive)	-31.9% (inactive)	97.9	-1.63	1.26	-0.603	-5.26% (inactive)	-0.476 (inactive)	-7e-06 (inactive)	0.00515 (inactive)	inactive	19.8% (inactive)
